From PMC5835416 (Biochimica et biophysica acta, 2018) come the findings set out here.

Series [1] concerns the target T1, tear lipocalin (Homo sapiens, UniProt P31025). In words: Linear spectral summation. Type of series: binding. Conditions: apparent, tear lipocalin 10 μM, pH 7.3. In outline: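 Each spectrum fitted as linear sum of bound reference (2 μM ligand + 10 μM protein), unbound reference (2 μM ligand in buffer) and baseline, yielding bound and free ligand. Triplicate means fitted to hyperbola or Hill equation.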

The target in series [2] is T1, tear lipocalin. In words: Fluorescence binding assay with NBD-labeled lipids. Conditions: 1 μM tear lipocalin; for fluorescence in the presence of tear lipocalin compared to the unbound label: 1 μM ligand; for Kd: apparent, pH 7.3. In outline:
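After equilibration, fluorescence spectra recorded at 20°C, λex 420 nm. Relative intensity at 523 nm used to compute bound label. Triplicate runs, means taken. B/P versus unbound lipid fitted by nonlinear regression to a rectangular hyperbola or Hill equation, giving apparent Kd and n.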

Series [3] is described as follows: Centrifugal precipitation of lipid in buffer without protein. It counts as physicochemical. Conditions: 10 mM Na-phosphate pH 7.3; ~196,000 × g.
Series [4] has as its target T1, tear lipocalin. Type of series: binding. In outline:
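Incubated 25°C 30 min or 34°C 16 h, then centrifuged ~196,000 × g, 1 h, same temperature. Bound (supernatant) and precipitated ligand quantified by absorbance via extinction coefficients. Lysozyme 10 μM as negative control. Triplicate means fitted to hyperbola and Hill equation.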

In series [5] the target is T1, tear lipocalin. Nature of the series: DAUDA displacement fluorescence assay. It counts as binding. Conditions: end of titration.
Where [6] appears, read: apparent, Hill equation fit, 10 μM (C6) or 20 μM (C12) tear lipocalin, 10 mM sodium phosphate pH 7.3.
[7] abbreviates: apparent, hyperbola fit, 10 μM (C6) or 20 μM (C12) tear lipocalin, 10 mM sodium phosphate pH 7.3.

Molecules are shown by their SMILES. Read-outs that look alike come from different tables or passages of the source.

T1 sequence (P31025 19-176): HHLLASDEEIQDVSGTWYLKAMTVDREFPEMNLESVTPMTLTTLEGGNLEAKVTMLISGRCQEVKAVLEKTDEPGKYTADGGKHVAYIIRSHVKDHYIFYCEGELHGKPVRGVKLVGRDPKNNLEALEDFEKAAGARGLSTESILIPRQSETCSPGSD

As to `CCCCCCCCCCCCC/C=C/[C@@H](O)[C@H](CO)NC(=O)CCCCCNc1ccc([N+](=O)[O-])c2nonc12` [C6-NBD ceramide, N-[6-[(7-nitro-2-1,3-benzoxadiazol-4-yl)amino]hexanoyl]-D-erythro-sphingosine], the Kd in series [1] (Hill equation fit) was found to be 70 nM; in series [1] (hyperbola fit), 60 nM; in series [2] (Hill equation fit), 80 nM; in series [2] (hyperbola fit) it was 80 nM; in series [4] (setting [6]) it was 290 nM; in series [4] (setting [7]), 320 nM. In addition, in series [2], the “fluorescence in the presence of tear lipocalin compared to the unbound label” value is “enhanced fluorescence”. The precipitation in buffer result in series [3] is given as “complete precipitation”. The “apparent dissociation constant (Kd)” value in series [4] (fit not named) is “sub-micromolar”.

As for `CCCCCCCCCCCCC/C=C/[C@@H](O)[C@H](CO)NC(=O)CCCCCCCCCCCNc1ccc([N+](=O)[O-])c2nonc12` [C12-NBD ceramide, N-[12-[(7-nitro-2-1,3-benzoxadiazol-4-yl)amino]dodecanoyl]-D-erythro-sphingosine], the “fluorescence in the presence of tear lipocalin compared to the unbound label” value in series [2] is “enhanced fluorescence”. Besides, the Kd in series [2] (Hill equation fit) was 100 nM; in series [2] (hyperbola fit), 130 nM; in series [4] (setting [6]) it was 1060 nM; in series [4] (setting [7]), 1230 nM; in series [4] (read-out: apparent dissociation constant (Kd), fit not named), 1200 nM. In series [3], the precipitation in buffer entry is reported as “complete precipitation”.

`CCCCCCCCCCCCC/C=C/[C@@H](O)[C@H](CO)NC(=O)CCCCCCCCCCCCCCCCC` [C18-ceramide, ceramide-N-(octadecanoyl) sphing-4-enine, also known as N-stearoyl-D-erythro-sphingosine]: the “residual DAUDA fluorescence compared with stearic acid” value in series [5] was “twice as great”.
